The values below come from ChEMBL document CHEMBL1287801, “Discovery of NBI-77860/GSK561679, a potent corticotropin-releasing factor (CRF1) receptor antagonist with improved pharmacokinetic properties” (Bioorg Med Chem Lett, 2010).

SMILES strings stand for the structures.

The nature of data set [1]: Metabolic stability in human liver microsome assessed as maximum bioavailability. Particulars: liver microsomes, read-out: Max Achievable Bioavailability. The format is ADME. (In general: Microsomes from liver hold many membrane-bound enzymes, among them those of drug oxidation.)
Data set [2] concerns the target T1, Corticotropin-releasing factor receptor 1 (Homo sapiens, UniProt P34998).
T1 sequence (P34998 whole entry): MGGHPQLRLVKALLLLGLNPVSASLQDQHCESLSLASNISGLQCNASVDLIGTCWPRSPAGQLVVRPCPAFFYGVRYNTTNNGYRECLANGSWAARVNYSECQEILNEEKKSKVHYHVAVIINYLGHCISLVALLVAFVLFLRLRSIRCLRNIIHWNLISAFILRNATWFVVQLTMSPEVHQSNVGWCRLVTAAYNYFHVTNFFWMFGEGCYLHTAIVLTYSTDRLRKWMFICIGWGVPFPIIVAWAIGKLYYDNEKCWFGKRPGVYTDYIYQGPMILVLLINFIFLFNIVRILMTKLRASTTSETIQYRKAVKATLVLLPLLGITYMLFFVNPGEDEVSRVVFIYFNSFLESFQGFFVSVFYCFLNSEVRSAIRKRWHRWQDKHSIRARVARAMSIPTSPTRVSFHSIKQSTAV
Put plainly: Antagonist activity at human recombinant CRF1 receptor. The format is functional.

For another data set, the system named is Rattus norvegicus. Put plainly: AUC (0 to 24 hrs) in rat at 10 mg/kg, po. The data set is classed as ADME, organism-based, Plasma. More on the design: time < 24 hr, dose 10 mg/kg, route oral. Conditions: in vivo. Put shortly: (§1)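 Rats were given a single oral dose of 10 mg/kg and followed for 24 h. Plasma exposure was expressed as AUC0–24 and oral bioavailability was determined. Brain and plasma levels were measured 1 h post-dose to give the brain/plasma ratio.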

The nature of data set [3]: Volume of distribution in rat at 5 mg/kg, iv after 72 hrs. The format is ADME, organism-based. Conditions: in vivo. More on the design: dose 5 mg/kg, route intravenous. Put shortly:
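Rats received a single intravenous dose of 5 mg/kg in a 72 h pharmacokinetic study. Clearance and volume of distribution at steady state (Vdss) were derived.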

Data set [4] can be described thus: Ratio of drug uptake in brain to plasma in rat at 10 mg/kg, po. The format is ADME, organism-based. More on the design: dose 10 mg/kg, route oral. Conditions: brain and plasma, read-out: BPR. Put shortly: as §1

For the compound `COc1ccc(-c2c(C)nn3c(NC(C)Cc4nc(C)no4)cc(C)nc23)c(C)c1` (stereo not given), in data set [1], the Fh is 32%. In addition, the Ki in data set [2] is 0.0316 µM. Regarding `CCC(Nc1cc(C)nc2c(-c3ccc(OC)cc3OC)c(C)nn12)c1nc(C)no1` (stereo not given), in data set [2], the Ki is 0.0501 µM. On to `CCC(Nc1cc(C)nc2c(-c3ccc(OC)cc3C)c(C)nn12)c1nnc(C)o1` (stereo not given), for which the Fh in data set [1] worked out at 64%. In addition, the Ki in data set [2] was 0.1 µM. Turning to `CC[C@H](Nc1cc(C)nc2c(-c3ccc(OC)cc3C)c(C)nn12)c1nc(C)no1` [VERUCERFONT], the AUC in the data set with Rattus norvegicus amounted to 3130 ng·h/mL. The compound further had a Vd in data set [3] of 7.5 L/kg. The Kp in data set [4] worked out at 1.6. Consider `COc1ccc(-c2c(C)nn3c(NC(C)Cc4nnc(C)o4)cc(C)nc23)c(C)c1` (stereo not given), for which the Ki in data set [2] is 0.251 µM. As for `CCN(Cc1nc(C)no1)c1cc(C)nc2c(-c3ccc(OC)cc3C)c(C)nn12`, the Fh in data set [1] stood at 17%. In addition, the Ki in data set [2] was 0.00501 µM. As for `CCCN(CCC)c1cc(C)nc2c(-c3cnc(N(C)C)cc3C)c(C)nn12`, the Fh in data set [1] came to 17%. With `COc1ccc(-c2c(C)nn3c(NC(C)Cc4noc(C)n4)cc(C)nc23)c(C)c1` (stereo not given), in data set [1], the Fh was determined as 26%. Moreover, the Ki in data set [2] was 0.0794 µM. With `COc1ccc(-c2c(C)nn3c(NCc4nc(C)no4)cc(C)nc23)c(C)c1`, the Ki in data set [2] was 0.0631 µM.

Broadly, the Ki is the equilibrium dissociation constant of an inhibitor or competing ligand from its target. As usually defined, the AUC is the area under the concentration-time curve, a measure of exposure. Lower therefore signals less exposure. One may read the Vd as the apparent volume that relates the amount in the body to the concentration in plasma or blood. Read a high Vd as extensive tissue distribution.
